Activity calls are given as the source filed them. The calls are words filed in the database; no cut-off is given here.
Experiments:
[1] = Selectivity index, ratio of CC50 for human A549 cells to IC50 for Plasmodium falciparum D6; format: toxicity; settings: read-out: Ratio CC50/IC50
Summary of the method: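 Ratio CC50/IC50. CC50: A549 cells, 4-day proliferation, Coulter counting. IC50: Pf D6 ring-stage cultures, 0.5% parasitemia, 2% hematocrit, hypoxanthine-free medium, ten 2-fold dilutions of phosphoramidate prodrugs for 96 h; [3H]-hypoxanthine added at ~48 h; IC50 by non-linear regression; at least two independent experiments, mean ±SD.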

Plasmodium falciparum [2] = assay: Antimalarial activity against chloroquine and pyrimethamine-resistant Plasmodium falciparum W2 infected in type O+ human RBC assessed as reduction in [3H]hypoxanthine incorporation preincubated for 48 hrs followed by [3H]hypoxanthine addition measured after 96 hrs; format: functional
Summary of the method: (§1)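 Ring-stage synchronized cultures (>90% early trophozoite, D-sorbitol) at 0.5% parasitemia, 2% hematocrit in hypoxanthine-free RPMI-1640-LPLF with 10% human plasma, 37°C under 5% O2/5% CO2/90% N2. Ten 2-fold serial dilutions of prodrug for 96 h. [3H]-hypoxanthine (0.2 μCi/well) added at ~48 h. IC50 from non-linear regression of incorporation versus log concentration. Mean (±SD) of at least two independent experiments.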

Plasmodium falciparum [3] = assay: Antimalarial activity against Plasmodium falciparum D6 infected in type O+ human RBC assessed as reduction in [3H]hypoxanthine incorporation preincubated for 48 hrs followed by [3H]hypoxanthine addition measured after 96 hrs; format: functional; summary of the method: as §1
[4] = Cytotoxicity against human A549 cells after 4 days by Coulter counting method; format: cell-based
Summary of the method: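 Human lung carcinoma A549 cells seeded at 7500 cells/well, compounds added next day in serial dilutions; 4 days at 37°C, then cells trypsinized and counted. CC50 = concentration giving 50% inhibition of proliferation versus no-compound control, derived by extrapolation assuming semi-log dose-response.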

Plasmodium falciparum [5] = assay: Inhibition of Plasmodium falciparum HGPRT using PRib-PP as the substrate at 33 uM by spectrophotometric method
[6] = biological target: T1, Hypoxanthine-guanine phosphoribosyltransferase (Homo sapiens, UniProt P00492); assay: Inhibition of human HGPRT using PRib-PP as the substrate by spectrophotometric method
T1 sequence (P00492 whole entry): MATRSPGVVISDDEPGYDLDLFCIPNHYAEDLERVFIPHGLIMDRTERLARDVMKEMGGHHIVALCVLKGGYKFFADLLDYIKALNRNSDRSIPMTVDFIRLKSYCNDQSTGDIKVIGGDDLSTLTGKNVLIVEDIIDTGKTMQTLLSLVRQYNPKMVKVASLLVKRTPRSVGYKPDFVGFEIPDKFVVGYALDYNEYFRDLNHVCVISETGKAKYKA
Summary of the method: (§2)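 Enzyme assays in 0.1 M Tris-HCl, 10 mM MgCl2, pH 7.4. Guanine fixed at 49 µM as non-variable substrate; PRib-PP varied 20-1400 µM at fixed inhibitor concentration; Hanes' plots. Ki from Km(app) = Km[1+[I]/Ki], assuming competitive inhibition; for Ki <2 µM, Km(app) measured at three inhibitor concentrations.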

[7] = Inhibition of Plasmodium falciparum HGPRT using PRib-PP as the substrate by spectrophotometric method; summary of the method: as §2
Plasmodium falciparum [8] = assay: Inhibition of Plasmodium falciparum HGPRT using PRib-PP as the substrate at 50 uM by spectrophotometric method

Row | Structure (SMILES) | CC50 at 96 h [4] | Ki [6] | Ki [7] | also measured
1 | CCOC(=O)[C@H](Cc1ccccc1)NP(=O)(CCOCC(COCP(=O)(N[C@@H](Cc1ccccc1)C(=O)OCC)N[C@@H](Cc1ccccc1)C(=O)OCC)Cn1cnc2c(=O)[nH]c(N)nc21)N[C@@H](Cc1ccccc1)C(=O)OCC (stereo not given in full) | 212 µM | – | – | selectivity ratio [1]: 37; IC50 (Plasmodium falciparum [2]): 7.4 µM; IC50 (Plasmodium falciparum [3]): 5.7 µM
2 | CCOC(=O)[C@H](Cc1ccccc1)NP(=O)(CCOCC(COCP(=O)(N[C@@H](Cc1ccccc1)C(=O)OCC)N[C@@H](Cc1ccccc1)C(=O)OCC)Cn1c(Br)nc2c(=O)[nH]c(N)nc21)N[C@@H](Cc1ccccc1)C(=O)OCC (stereo not given in full) | 151 µM | – | – | selectivity ratio [1]: 27; IC50 (Plasmodium falciparum [2]): 8.3 µM; IC50 (Plasmodium falciparum [3]): 5.6 µM
3 | O=c1[nH]cnc2c1ncn2CC(COCCP(=O)(O)O)OCCP(=O)(O)O (stereo not given) | – | 0.7 µM | – | inhibition (Plasmodium falciparum [5]): inactive
4 | CCOC(=O)[C@H](Cc1ccccc1)NP(=O)(CCOCC(Cn1c(Br)nc2c(=O)[nH]c(N)nc21)OCCP(=O)(N[C@@H](Cc1ccccc1)C(=O)OCC)N[C@@H](Cc1ccccc1)C(=O)OCC)N[C@@H](Cc1ccccc1)C(=O)OCC (stereo not given in full) | 188 µM | – | – | –
5 | Nc1nc2c(nc(Br)n2CC(COCCP(=O)(O)O)COCP(=O)(O)O)c(=O)[nH]1 (stereo not given) | – | 0.1 µM | 2 µM | –
6 | CCOC(=O)[C@H](Cc1ccccc1)NP(=O)(CCOCC(COCP(=O)(N[C@@H](Cc1ccccc1)C(=O)OCC)N[C@@H](Cc1ccccc1)C(=O)OCC)Cn1cnc2c(=O)[nH]cnc21)N[C@@H](Cc1ccccc1)C(=O)OCC (stereo not given in full) | 82 µM | – | – | selectivity ratio [1]: 59; IC50 (Plasmodium falciparum [2]): 3.2 µM; IC50 (Plasmodium falciparum [3]): 1.4 µM
7 | O=c1[nH]cnc2c1nc(Br)n2CC(COCCP(=O)(O)O)COCP(=O)(O)O (stereo not given) | – | 2.5 µM | – | inhibition (Plasmodium falciparum [8]): inactive
8 | CCOC(=O)[C@H](Cc1ccccc1)NP(=O)(CCOCC(Cn1cnc2c(=O)[nH]cnc21)OCCP(=O)(N[C@@H](Cc1ccccc1)C(=O)OCC)N[C@@H](Cc1ccccc1)C(=O)OCC)N[C@@H](Cc1ccccc1)C(=O)OCC (stereo not given in full) | – | – | – | selectivity ratio [1]: 25; IC50 (Plasmodium falciparum [2]): 1.9 µM; IC50 (Plasmodium falciparum [3]): 3.6 µM
9 | CCOC(=O)[C@H](Cc1ccccc1)NP(=O)(CCOCC(COCP(=O)(N[C@@H](Cc1ccccc1)C(=O)OCC)N[C@@H](Cc1ccccc1)C(=O)OCC)Cn1c(Br)nc2c(=O)[nH]cnc21)N[C@@H](Cc1ccccc1)C(=O)OCC (stereo not given in full) | 36 µM | – | – | –
10 | Nc1nc2c(ccn2CC(COCCP(=O)(O)O)COCP(=O)(O)O)c(=O)[nH]1 (stereo not given) | – | 0.1 µM | 4 µM | –
11 | CCOC(=O)[C@H](Cc1ccccc1)NP(=O)(CCOCC(COCP(=O)(N[C@@H](Cc1ccccc1)C(=O)OCC)N[C@@H](Cc1ccccc1)C(=O)OCC)Cn1ccc2c(=O)[nH]c(N)nc21)N[C@@H](Cc1ccccc1)C(=O)OCC (stereo not given in full) | 106 µM | – | – | selectivity ratio [1]: 59; IC50 (Plasmodium falciparum [2]): 6.5 µM; IC50 (Plasmodium falciparum [3]): 1.8 µM
12 | Nc1nc2c(ncn2CC(COCCP(=O)(O)O)COCP(=O)(O)O)c(=O)[nH]1 (stereo not given) | – | 0.006 µM | 0.07 µM | –
13 | O=c1[nH]cnc2c1ncn2CC(COCP(=O)(O)O)COCP(=O)(O)O | – | – | 5 µM | –
14 | O=c1[nH]cnc2c1ncn2CC(COCCP(=O)(O)O)COCP(=O)(O)O (stereo not given) | – | 1.8 µM | 3 µM | –
15 | O=c1[nH]cnc2c1ccn2CC(COCCP(=O)(O)O)COCP(=O)(O)O (stereo not given) | – | 4.6 µM | 6 µM | –
16 | Nc1nc2c(ncn2CC(COCCP(=O)(O)O)OCCP(=O)(O)O)c(=O)[nH]1 (stereo not given) | – | – | 0.5 µM | –
17 | CCOC(=O)[C@H](Cc1ccccc1)NP(=O)(CCOCC(COCP(=O)(N[C@@H](Cc1ccccc1)C(=O)OCC)N[C@@H](Cc1ccccc1)C(=O)OCC)Cn1ccc2c(=O)[nH]cnc21)N[C@@H](Cc1ccccc1)C(=O)OCC (stereo not given in full) | 20 µM | – | – | –
18 | Nc1nc2c(nc(Br)n2CC(COCCP(=O)(O)O)OCCP(=O)(O)O)c(=O)[nH]1 (stereo not given) | – | 0.4 µM | 0.9 µM | –

From ChEMBL document CHEMBL4038349, “Synthesis and Evaluation of Asymmetric Acyclic Nucleoside Bisphosphonates as Inhibitors of Plasmodium falciparum and Human Hypoxanthine-Guanine-(Xanthine) Phosphoribosyltransferase” (J Med Chem, 2017)
